≈ marks a conversion by molar mass, not a printed value.
Legend:
Format in all cases: functional
[1] = test system: Staphylococcus epidermidis; assay: Antibacterial activity against methicillin-susceptible Staphylococcus epidermidis by agar microdilution method
Summary of the method: (§1)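 MIC by agar microdilution following NCCLS standard M7-A6 (2003), tested against clinical isolates: MRSA n = 6, MRSE n = 5, MSSA n = 5, MSSE n = 5; values given as a single MIC or a range across isolates.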

[2] = test system: Staphylococcus epidermidis; assay: Antibacterial activity against methicillin-resistant Staphylococcus epidermidis by agar microdilution method; summary of the method: as §1
Streptococcus pneumoniae = assay: Antibacterial activity against Streptococcus pneumoniae by agar microdilution method
Summary of the method: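 MIC read by agar microdilution following NCCLS standard M7-A6 (2003), against a panel of 3 Streptococcus pneumoniae clinical isolates. Values in µg/mL, given as a range where the isolates differed.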

Staphylococcus aureus [3] = assay: Antibacterial activity against methicillin-susceptible Staphylococcus aureus by agar microdilution method; summary of the method: as §1
Staphylococcus aureus [4] = assay: Antibacterial activity against methicillin-resistant Staphylococcus aureus by agar microdilution method; summary of the method: as §1

| Structure (SMILES) | MIC [1] | MIC [2] | MIC (Streptococcus pneumoniae) | MIC (Staphylococcus aureus [3]) | MIC (Staphylococcus aureus [4]) |
| --- | --- | --- | --- | --- | --- |
| C=C[C@]1(C)C[C@@H](OC(=O)N2Cc3c(NC(=O)[C@@H](N)C(C)C)cccc3C2=O)[C@]2(C)[C@H](C)CC[C@]3(CCC(=O)[C@H]32)[C@@H](C)[C@@H]1O.Cl | 0.5 µg/mL | 0.5 µg/mL | 0.5 µg/mL | 0.5 µg/mL | 0.5 µg/mL |
| C=C[C@]1(C)C[C@@H](OC(=O)N2Cc3ccc(NC(=O)[C@H](C)N)cc3C2=O)[C@]2(C)[C@H](C)CC[C@]3(CCC(=O)[C@H]32)[C@@H](C)[C@@H]1O.Cl | 0.5 µg/mL | 0.5 µg/mL | 0.5 µg/mL | 0.5 µg/mL | 0.5 µg/mL |
| C=C[C@]1(C)C[C@@H](OC(=O)N2Cc3ccc(NC(=O)[C@@H](N)C(C)C)cc3C2=O)[C@]2(C)[C@H](C)CC[C@]3(CCC(=O)[C@H]32)[C@@H](C)[C@@H]1O.Cl | 1 µg/mL | 1 µg/mL | 2 µg/mL | 1 µg/mL | 1 µg/mL |
| C=C[C@]1(C)C[C@@H](OC(=O)N2CCc3cc(OC)ccc3C2=O)[C@]2(C)[C@H](C)CC[C@]3(CCC(=O)[C@H]32)[C@@H](C)[C@@H]1O | 1 µg/mL (≈ 1.91 µM) | 0.5 µg/mL (≈ 0.955 µM) | 2 µg/mL (≈ 3.82 µM) | 1 µg/mL (≈ 1.91 µM) | 2 µg/mL (≈ 3.82 µM) |
| C=C[C@]1(C)C[C@@H](OC(=O)N2CCc3ccccc3C2=O)[C@]2(C)[C@H](C)CC[C@]3(CCC(=O)[C@H]32)[C@@H](C)[C@@H]1O | 0.25 µg/mL (≈ 0.506 µM) | 0.25 µg/mL (≈ 0.506 µM) | 0.25 µg/mL (≈ 0.506 µM) | 0.25 µg/mL (≈ 0.506 µM) | 0.25 µg/mL (≈ 0.506 µM) |
| C=C[C@]1(C)C[C@@H](OC(=O)N2CCc3ccc([N+](=O)[O-])cc3C2=O)[C@]2(C)[C@H](C)CC[C@]3(CCC(=O)[C@H]32)[C@@H](C)[C@@H]1O | 1 µg/mL (≈ 1.86 µM) | 1 µg/mL (≈ 1.86 µM) | 2 µg/mL (≈ 3.71 µM) | 1 µg/mL (≈ 1.86 µM) | 1 µg/mL (≈ 1.86 µM) |
| C=C[C@]1(C)C[C@@H](OC(=O)N2CCc3cc(OCCN4CCOCC4)ccc3C2=O)[C@]2(C)[C@H](C)CC[C@]3(CCC(=O)[C@H]32)[C@@H](C)[C@@H]1O | 0.5 µg/mL (≈ 0.803 µM) | 0.5 µg/mL (≈ 0.803 µM) | 0.5 µg/mL (≈ 0.803 µM) | 0.5 µg/mL (≈ 0.803 µM) | 0.5 µg/mL (≈ 0.803 µM) |
| C=C[C@]1(C)C[C@@H](OC(=O)N2CCc3cc(OCCN4CCCCC4)ccc3C2=O)[C@]2(C)[C@H](C)CC[C@]3(CCC(=O)[C@H]32)[C@@H](C)[C@@H]1O | 0.5 µg/mL (≈ 0.805 µM) | 1 µg/mL (≈ 1.61 µM) | 1 µg/mL (≈ 1.61 µM) | 0.5 µg/mL (≈ 0.805 µM) | 0.5 µg/mL (≈ 0.805 µM) |
| C=C[C@]1(C)C[C@@H](OC(=O)N2CCc3cc(OCCN4CCN(C)CC4)ccc3C2=O)[C@]2(C)[C@H](C)CC[C@]3(CCC(=O)[C@H]32)[C@@H](C)[C@@H]1O | 0.5 µg/mL (≈ 0.786 µM) | 0.5 µg/mL (≈ 0.786 µM) | 0.5 µg/mL (≈ 0.786 µM) | 0.5 µg/mL (≈ 0.786 µM) | 0.5 µg/mL (≈ 0.786 µM) |
| C=C[C@]1(C)C[C@@H](OC(=O)N2CCc3cc(OCCCN4CCOCC4)ccc3C2=O)[C@]2(C)[C@H](C)CC[C@]3(CCC(=O)[C@H]32)[C@@H](C)[C@@H]1O | 0.5 µg/mL (≈ 0.785 µM) | 0.5 µg/mL (≈ 0.785 µM) | 0.5 µg/mL (≈ 0.785 µM) | 0.5 µg/mL (≈ 0.785 µM) | 0.5 µg/mL (≈ 0.785 µM) |
| C=C[C@]1(C)C[C@@H](OC(=O)N2CCc3cc(OCCCN4CCCCC4)ccc3C2=O)[C@]2(C)[C@H](C)CC[C@]3(CCC(=O)[C@H]32)[C@@H](C)[C@@H]1O | 0.5 µg/mL (≈ 0.788 µM) | 0.5 µg/mL (≈ 0.788 µM) | 0.5 µg/mL (≈ 0.788 µM) | 0.5 µg/mL (≈ 0.788 µM) | 0.5 µg/mL (≈ 0.788 µM) |
| C=C[C@]1(C)C[C@@H](OC(=O)N2CCc3cc(OCCCN4CCN(C)CC4)ccc3C2=O)[C@]2(C)[C@H](C)CC[C@]3(CCC(=O)[C@H]32)[C@@H](C)[C@@H]1O | 0.5 µg/mL (≈ 0.769 µM) | 0.5 µg/mL (≈ 0.769 µM) | 0.5 µg/mL (≈ 0.769 µM) | 0.5 µg/mL (≈ 0.769 µM) | 0.5 µg/mL (≈ 0.769 µM) |
| C=C[C@]1(C)C[C@@H](OC(=O)N2CCc3cc(OCCCCN4CCOCC4)ccc3C2=O)[C@]2(C)[C@H](C)CC[C@]3(CCC(=O)[C@H]32)[C@@H](C)[C@@H]1O | 0.5 µg/mL (≈ 0.768 µM) | 0.5 µg/mL (≈ 0.768 µM) | 0.5 µg/mL (≈ 0.768 µM) | 0.5 µg/mL (≈ 0.768 µM) | 0.5 µg/mL (≈ 0.768 µM) |
| C=C[C@]1(C)C[C@@H](OC(=O)N2CCc3ccc(N)cc3C2=O)[C@]2(C)[C@H](C)CC[C@]3(CCC(=O)[C@H]32)[C@@H](C)[C@@H]1O | 0.0625 µg/mL (≈ 0.123 µM) | 0.0625 µg/mL (≈ 0.123 µM) | 0.0625 µg/mL (≈ 0.123 µM) | 0.0625 µg/mL (≈ 0.123 µM) | 0.0625 µg/mL (≈ 0.123 µM) |
| C=C[C@]1(C)C[C@@H](OC(=O)NC(=O)c2ccc(OC)cc2)[C@]2(C)[C@H](C)CC[C@]3(CCC(=O)[C@H]32)[C@@H](C)[C@@H]1O | – | – | 0.0625 µg/mL (≈ 0.126 µM) | – | – |
| CC(=O)NC[C@H]1CN(c2ccc(N3CCOCC3)c(F)c2)C(=O)O1 [LINEZOLID] | 0.5 µg/mL (≈ 1.48 µM) | – | – | 0.5 µg/mL (≈ 1.48 µM) | – |
| C=C[C@]1(C)C[C@@H](OC(=O)CS[C@@H]2C[C@H]3CC[C@@H](C2)N3C)[C@]2(C)[C@H](C)CC[C@]3(CCC(=O)[C@H]32)[C@@H](C)[C@@H]1O [RETAPAMULIN] | 0.0625 µg/mL (≈ 0.121 µM) | 0.125 µg/mL (≈ 0.241 µM) | 0.0625 µg/mL (≈ 0.121 µM) | 0.0625 µg/mL (≈ 0.121 µM) | 0.125 µg/mL (≈ 0.241 µM) |

Source: ChEMBL document CHEMBL1938381, “Design, synthesis, and structure-activity relationship studies of conformationally restricted mutilin 14-carbamates” (2012)
